Assay results: ChEMBL document CHEMBL1153450, “Ligustrazine derivatives. Part 3: Design, synthesis and evaluation of novel acylpiperazinyl derivatives as potential cerebrocardiac vascular agents” (Bioorg Med Chem, 2009)

What was measured:
ECV-304 = assay: Protection against hydrogen peroxide-induced cell damage in human ECV304 cells treated 30 mins before hydrogen peroxide challenge measured after 6 hrs; type: functional, cell-based
Method in brief: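 ECV-304 cells grown 24 h, then given fresh medium with compound at 12.5, 25, 50, 100 or 200 µM. After 0.5 h, 150 µM H2O2 added, then 6 h further incubation. Read-out is absorbance at 570 nm, mean ± SEM, n = 6. Proliferation rate = (OD compd − OD H2O2)/(OD control − OD H2O2) × 100%. EC50 derived by a pEC50 summation formula over proliferation rates.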

[1] = Antiplatelet activity in rabbit platelets assessed as inhibition of ADP-induced platelet aggregation at 200 uM by aggregometer; type: functional, Oryctolagus cuniculus; set-up: scale not given: the % may be the effect or the level left
Method in brief: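 Rabbit blood anticoagulated with 3.8% trisodium citrate (0.3 ml per 2.7 ml blood). ADP and compound (200 µM) added in sequence, with blank and ADP-control cuvettes. Platelet-rich plasma from 270 g/5 min spin, platelet-poor plasma from 1000 g/10 min spin. Aggregation read on aggregometer and reported as mean aggregation rate A% (n = 6).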

[2] = Half life in human; type: ADME, organism-based; conditions: in vivo

SMILES	EC50 (ECV-304)	Activity [1]	half-life [2]
Cc1nc(C)c(CN2CCN(C(=O)c3ccc(I)cc3)CC2)nc1C	125 µM	25.17%	–
Cc1nc(C)c(CN2CCN(C(=O)C(=O)c3ccccc3)CC2)nc1C	304 µM	26.11%	–
Cc1nc(C)c(CN2CCN(C(=O)c3ccccc3O)CC2)nc1C	6.13 µM	16.71%	–
Cc1nc(C)c(CN2CCN(S(=O)(=O)c3ccccc3)CC2)nc1C	480 µM	24.49%	–
Cc1ccc(S(=O)(=O)N2CCN(Cc3nc(C)c(C)nc3C)CC2)cc1	–	25.13%	–
CCOC(=O)N1CCN(Cc2nc(C)c(C)nc2C)CC1	76.6 µM	15.25%	–
COc1cc(C(=O)N2CCN(Cc3nc(C)c(C)nc3C)CC2)cc(OC)c1OC	88.7 µM	14.26%	–
COc1ccc(C(=O)N2CCN(Cc3nc(C)c(C)nc3C)CC2)cc1OC	170 µM	29.06%	–
Cc1nc(C)c(CN2CCN(C(=O)c3cc([N+](=O)[O-])cc([N+](=O)[O-])c3)CC2)nc1C	179 µM	15.67%	–
Cc1nc(C)c(CN2CCN(C(=O)CCc3ccccc3)CC2)nc1C	150 µM	13.29%	–
Cc1nc(C)c(CN2CCN(C(=O)Cc3ccccc3)CC2)nc1C	189 µM	25.59%	–
COc1cccc(/C=C/C(=O)N2CCN(Cc3nc(C)c(C)nc3C)CC2)c1OC	340 µM	8.78%	–
COc1cc(/C=C/C(=O)N2CCN(Cc3nc(C)c(C)nc3C)CC2)ccc1OC(C)=O	–	5.84%	–
Cc1nc(C)c(CN2CCN(C(=O)c3ccccc3)CC2)nc1C	241 µM	28.46%	–
Cc1nc(C)c(CN2CCN(C(=O)c3ccccc3Cl)CC2)nc1C	161 µM	27.24%	–
Cc1nc(C)c(CN2CCN(C(=O)c3cccc(Cl)c3)CC2)nc1C	121 µM	24.74%	–
Cc1nc(C)c(CN2CCN(C(=O)c3ccc(Cl)cc3)CC2)nc1C	208 µM	25.62%	–

SMILES	EC50 (ECV-304)	Activity [1]	half-life [2]
Cc1nc(C)c(CN2CCN(C(=O)c3ccc(Cl)cc3Cl)CC2)nc1C	249 µM	16.08%	–
COc1ccc(OC)c(/C=C/C(=O)N2CCN(Cc3nc(C)c(C)nc3C)CC2)c1	376 µM	9.78%	–
CC(=O)Oc1ccccc1C(=O)N1CCN(Cc2nc(C)c(C)nc2C)CC1	159 µM	3.02%	–
Cc1nc(C)c(CN2CCN(C(=O)c3cccnc3)CC2)nc1C	220 µM	5.08%	–
Cc1nc(C)c(CN2CCN(C(=O)c3ccncc3)CC2)nc1C	29.7 µM	6.07%	–
Cc1nc(C)c(CN2CCN(C(=O)C(C)(C)Oc3ccc(Cl)cc3)CC2)nc1C	–	13.68%	–
Cc1nc(C)c(CN2CCN(S(C)(=O)=O)CC2)nc1C	162 µM	33.51%	–
Cc1nc(C)c(CN2CCN(C(=O)CCl)CC2)nc1C	148 µM	24.89%	–
Cc1nc(C)c(CN2CCN(C(=O)c3ccco3)CC2)nc1C	37.6 µM	21.76%	–
COc1ccc(C(=O)N2CCN(Cc3nc(C)c(C)nc3C)CC2)cc1	210 µM	26.06%	–
Cc1nc(C)c(CN2CCN(C(=O)c3ccc([N+](=O)[O-])cc3)CC2)nc1C	462 µM	28.64%	–
COc1ccc(/C=C/C(=O)N2CCN(Cc3nc(C)c(C)nc3C)CC2)cc1OC	282 µM	6.13%	–
COc1ccccc1C(=O)N1CCN(Cc2nc(C)c(C)nc2C)CC1	249 µM	24.27%	–
Cc1nc(C)c(CN2CCN(C(=O)/C=C/c3cccc([N+](=O)[O-])c3)CC2)nc1C	422 µM	13.07%	–
Cc1nc(C)c(CN2CCN(C(=O)c3ccccc3I)CC2)nc1C	67.8 µM	25.45%	–
Cc1nc(C)c(CN2CCN(C(=O)Cc3ccc([N+](=O)[O-])cc3)CC2)nc1C	377 µM	18.24%	–
Cc1nc(C)c(C)nc1C [LIGUSTRAZINE]	154 µM	7.86%	2.89 h
